Measured values from ChEMBL document CHEMBL3297718, “Ultrasound-assisted one-pot four-component synthesis of novel 2-amino-3-cyanopyridine derivatives bearing 5-imidazopyrazole scaffold and their biological broadcast” (Eur J Med Chem, 2014).
Converted amounts (≈) assume the structure as drawn.

How the values were obtained:
[1] = test system: Mycobacterium tuberculosis; test: Antitubercular activity against Mycobacterium tuberculosis H37Rv at 250 ug/ml; format: functional
[2] = test system: Clostridium tetani; test: Antimicrobial activity against Clostridium tetani MTCC 449 by broth microdilution method; format: functional
[3] = Antioxidant activity assessed as ferric ion reducing activity using fe3+-TPTZ at 200 mg/ml measured as ascorbic acid per 100 g sample by FRAP assay; format: physicochemical
Method in brief: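 FRAP assay, modified Benzie–Strain. Reagent combined TPTZ in 40 mM HCl, aqueous FeCl₃·6H₂O and acetate buffer at pH 3.6. Sample solution was mixed with 3 mL reagent and incubated 25 min at 37 °C. Fe(II)–TPTZ absorbance was read at 593 nm against an ascorbic acid standard. Results are given as ascorbic equivalents, mmol/100 g compound.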

[4] = test system: Vibrio cholerae; test: Antimicrobial activity against Vibrio cholerae MTCC 3906 by broth microdilution method; format: functional
[5] = test system: Salmonella typhi; test: Antimicrobial activity against Salmonella typhi MTCC 98 by broth microdilution method; format: functional, Salmonella enterica subsp. enterica serovar Typhi; conditions: Salmonella enterica
[6] = test system: Bacillus subtilis; test: Antimicrobial activity against Bacillus subtilis MTCC 441 by broth microdilution method; format: functional
Method in brief: (§1)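 Broth microdilution following NCCLS. Compounds were diluted in 2% DMSO in water. Fungi were grown in Sabouraud dextrose broth. Inoculum was set to 10⁸ CFU mL⁻¹ by turbidity. A primary serial-dilution screen was followed by a secondary set of lower dilutions for primary actives. Tubes were incubated at 37 °C, with growth noted at 24 and 48 h. MIC was the highest dilution preventing turbidity after spot subculture.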

[7] = test system: Escherichia coli; test: Antimicrobial activity against Escherichia coli MTCC 443 by broth microdilution method; format: functional; method in brief: as §1
[8] = test system: Aspergillus fumigatus; test: Antimicrobial activity against Aspergillus fumigatus MTCC 3008 by broth microdilution method; format: functional; method in brief: as §1
[9] = test system: Candida albicans; test: Antimicrobial activity against Candida albicans MTCC 227 by broth microdilution method; format: functional; method in brief: as §1
[10] = test system: Streptococcus pneumoniae; test: Antimicrobial activity against Streptococcus pneumoniae MTCC 1936 by broth microdilution method; format: functional
[11] = test system: Mycobacterium tuberculosis; test: Antitubercular activity against Mycobacterium tuberculosis H37Rv; format: functional
Method in brief: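 M. tuberculosis H37Rv was grown on Lowenstein–Jensen medium with compound at a single concentration of 250, and compared against control tubes of medium alone with the organism. Results are given as % inhibition, and the concentration giving complete inhibition of colonies was taken as the active concentration.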

Structure (SMILES) | inhibition at 250 µg/mL [1] [%] | MIC [2] [µg/mL] | Activity [3] [mmol] | MIC [4] [µg/mL] | MIC [5] [µg/mL] | MIC [6] [µg/mL] | MIC [7] [µg/mL] | MIC [8] [µg/mL] | MIC [9] [µg/mL] | MIC [10] [µg/mL] | MIC [11] [µg/mL]
Cc1cn(-c2c(-c3cc(-c4ccccc4)nc(N)c3C#N)c(C)nn2-c2ccccc2)cn1 | 84 | 500 (≈ 1160 µM) | 401.81 | 200 (≈ 463 µM) | 250 (≈ 579 µM) | 100 (≈ 232 µM) | 200 (≈ 463 µM) | > 1000 | > 1000 | 500 (≈ 1160 µM) | 
Cc1nn(-c2ccccc2)c(-n2ccnc2)c1-c1cc(-c2ccccc2)nc(N)c1C#N | 25 | 250 (≈ 599 µM) | 427.08 | 250 (≈ 599 µM) | 200 (≈ 479 µM) | 200 (≈ 479 µM) | 250 (≈ 599 µM) | 1000 (≈ 2400 µM) | 1000 (≈ 2400 µM) | 250 (≈ 599 µM) | 
Cc1cn(-c2c(-c3cc(-c4ccc5c(c4)OC(C)(C)O5)nc(N)c3C#N)c(C)nn2-c2ccccc2)cn1 | 78 | 500 (≈ 993 µM) | 384.91 | 500 (≈ 993 µM) | 62.5 (≈ 124 µM) | 250 (≈ 496 µM) | 125 (≈ 248 µM) | 1000 (≈ 1990 µM) | 1000 (≈ 1990 µM) | 500 (≈ 993 µM) | 
COC1=CC(=O)C[C@@H](C)[C@]12Oc1c(Cl)c(OC)cc(OC)c1C2=O [GRISEOFULVIN] |  |  |  |  |  |  |  | 100 (≈ 283 µM) | 500 (≈ 1420 µM) |  | 
Cc1cn(-c2c(-c3cc(-c4cc5ccccc5oc4=O)nc(N)c3C#N)c(C)nn2-c2ccccc2)cn1 |  |  | 433.44 |  |  | 200 (≈ 400 µM) | 250 (≈ 500 µM) | 500 (≈ 1000 µM) | 250 (≈ 500 µM) | 100 (≈ 200 µM) | 
Cc1nn(-c2ccccc2)c(-n2ccnc2)c1-c1cc(-c2ccc(Cl)cc2)nc(N)c1C#N | 16 | 500 (≈ 1110 µM) | 490.33 | 500 (≈ 1110 µM) | 200 (≈ 443 µM) | 500 (≈ 1110 µM) | 62.5 (≈ 138 µM) | 500 (≈ 1110 µM) | 1000 (≈ 2210 µM) | 100 (≈ 221 µM) | 
Cc1nn(-c2ccccc2)c(-n2ccnc2)c1-c1cc(-c2ccc(-c3ccccc3)cc2)nc(N)c1C#N | 45 | 250 (≈ 507 µM) | 497.1 | 500 (≈ 1010 µM) | 125 (≈ 253 µM) | 500 (≈ 1010 µM) | 100 (≈ 203 µM) | 500 (≈ 1010 µM) | 500 (≈ 1010 µM) | 500 (≈ 1010 µM) | 
COc1ccc(-c2cc(-c3c(C)nn(-c4ccccc4)c3-n3cnc(C)c3)c(C#N)c(N)n2)cc1 | 56 | 250 (≈ 542 µM) | 178.82 | 62.5 (≈ 135 µM) | 250 (≈ 542 µM) | 250 (≈ 542 µM) | 125 (≈ 271 µM) | 1000 (≈ 2170 µM) | 500 (≈ 1080 µM) | 100 (≈ 217 µM) | 
Cc1nn(-c2ccccc2)c(-n2ccnc2)c1-c1cc(-c2cccs2)nc(N)c1C#N | 41 | 200 (≈ 472 µM) | 205.48 | 62.5 (≈ 148 µM) | 500 (≈ 1180 µM) | 200 (≈ 472 µM) | 500 (≈ 1180 µM) | 500 (≈ 1180 µM) | > 1000 | 100 (≈ 236 µM) | 
NNC(=O)c1ccncc1 [ISONIAZID] |  |  |  |  |  |  |  |  |  |  | 0.2 (≈ 1.46 µM)
Cc1cn(-c2c(-c3cc(-c4ccc(Cl)cc4)nc(N)c3C#N)c(C)nn2-c2ccccc2)cn1 | 22 | 500 (≈ 1070 µM) | 404.8 | 250 (≈ 537 µM) | 250 (≈ 537 µM) | 500 (≈ 1070 µM) | 200 (≈ 429 µM) | 500 (≈ 1070 µM) | 1000 (≈ 2150 µM) | 200 (≈ 429 µM) | 
CC1(C)S[C@@H]2[C@H](NC(=O)[C@H](N)c3ccccc3)C(=O)N2[C@H]1C(=O)O [AMPICILLIN] |  | 250 (≈ 715 µM) |  | 100 (≈ 286 µM) | 100 (≈ 286 µM) | 250 (≈ 715 µM) | 100 (≈ 286 µM) |  |  | 100 (≈ 286 µM) | 
Cc1nn(-c2ccccc2)c(-n2ccnc2)c1-c1cc(-c2cc3ccccc3oc2=O)nc(N)c1C#N |  |  | 401.22 |  |  | 500 (≈ 1030 µM) | 200 (≈ 412 µM) | 1000 (≈ 2060 µM) | 500 (≈ 1030 µM) | 100 (≈ 206 µM) | 
Cc1cn(-c2c(-c3cc(-c4ccc(Br)cc4)nc(N)c3C#N)c(C)nn2-c2ccccc2)cn1 | 84 | 100 (≈ 196 µM) | 70.61 | 250 (≈ 490 µM) | 500 (≈ 980 µM) | 62.5 (≈ 122 µM) | 500 (≈ 980 µM) | > 1000 | 1000 (≈ 1960 µM) | 250 (≈ 490 µM) | 
CO[C@H]1/C=C/O[C@@]2(C)Oc3c(C)c(O)c4c(O)c(c(/C=N/N5CCN(C)CC5)c(O)c4c3C2=O)NC(=O)/C(C)=C\C=C\[C@H](C)[C@H](O)[C@@H](C)[C@@H](O)[C@@H](C)[C@H](OC(C)=O)[C@@H]1C [RIFAMPIN] | 98 |  |  |  |  |  |  |  |  |  | 0.15 (≈ 0.182 µM)
Cc1nn(-c2ccccc2)c(-n2ccnc2)c1C=O | 91 | 250 (≈ 991 µM) | 242.88 | 250 (≈ 991 µM) | 125 (≈ 495 µM) | 250 (≈ 991 µM) | 100 (≈ 396 µM) | > 1000 | > 1000 | 500 (≈ 1980 µM) | 100 (≈ 396 µM)
Cc1cn(-c2c(C=O)c(C)nn2-c2ccccc2)cn1 | 65 | 150 (≈ 563 µM) | 213.24 | 250 (≈ 939 µM) | 200 (≈ 751 µM) | 100 (≈ 376 µM) | 250 (≈ 939 µM) | 500 (≈ 1880 µM) | 250 (≈ 939 µM) | 500 (≈ 1880 µM) | 
Cc1nn(-c2ccccc2)c(-n2ccnc2)c1-c1cc(-c2ccc(Br)cc2)nc(N)c1C#N | 37 | 200 (≈ 403 µM) | 67.63 | 200 (≈ 403 µM) | 200 (≈ 403 µM) | 200 (≈ 403 µM) | 100 (≈ 201 µM) | 500 (≈ 1010 µM) | 500 (≈ 1010 µM) | 200 (≈ 403 µM) | 
Cc1cn(-c2c(-c3cc(-c4ccco4)nc(N)c3C#N)c(C)nn2-c2ccccc2)cn1 | 92 | 500 (≈ 1190 µM) | 397.24 | 200 (≈ 475 µM) | 200 (≈ 475 µM) | 500 (≈ 1190 µM) | 250 (≈ 593 µM) | > 1000 | > 1000 | 250 (≈ 593 µM) | 100 (≈ 237 µM)
Cc1cn(-c2c(-c3cc(-c4cccs4)nc(N)c3C#N)c(C)nn2-c2ccccc2)cn1 | 23 | 500 (≈ 1140 µM) | 422.3 | 100 (≈ 229 µM) | 250 (≈ 571 µM) | 500 (≈ 1140 µM) | 250 (≈ 571 µM) | > 1000 | > 1000 | 100 (≈ 229 µM) | 
Cc1cn(-c2c(-c3cc(-c4ccc(F)cc4)nc(N)c3C#N)c(C)nn2-c2ccccc2)cn1 | 62 | 250 (≈ 556 µM) | 392.66 | 100 (≈ 222 µM) | 250 (≈ 556 µM) | 500 (≈ 1110 µM) | 500 (≈ 1110 µM) | 1000 (≈ 2220 µM) | > 1000 | 100 (≈ 222 µM) | 
Cc1nn(-c2ccccc2)c(-n2ccnc2)c1-c1cc(-c2ccco2)nc(N)c1C#N | 96 | 150 (≈ 368 µM) | 456.32 | 100 (≈ 245 µM) | 100 (≈ 245 µM) | 100 (≈ 245 µM) | 250 (≈ 614 µM) | > 1000 | 500 (≈ 1230 µM) | 100 (≈ 245 µM) | 25 (≈ 61.4 µM)
Cc1nn(-c2ccccc2)c(-n2ccnc2)c1-c1cc(-c2ccc(F)cc2)nc(N)c1C#N | 15 | 500 (≈ 1150 µM) | 405.2 | 200 (≈ 459 µM) | 500 (≈ 1150 µM) | 200 (≈ 459 µM) | 500 (≈ 1150 µM) | 1000 (≈ 2300 µM) | 1000 (≈ 2300 µM) | 200 (≈ 459 µM) | 
COc1ccc(-c2cc(-c3c(C)nn(-c4ccccc4)c3-n3ccnc3)c(C#N)c(N)n2)cc1 | 94 | 200 (≈ 447 µM) | 400.22 | 200 (≈ 447 µM) | 200 (≈ 447 µM) | 100 (≈ 223 µM) | 125 (≈ 279 µM) | 1000 (≈ 2230 µM) | > 1000 | 125 (≈ 279 µM) | 62.5 (≈ 140 µM)
Cc1cn(-c2c(-c3cc(-c4ccc(-c5ccccc5)cc4)nc(N)c3C#N)c(C)nn2-c2ccccc2)cn1 | 23 | 250 (≈ 493 µM) | 495.9 | 100 (≈ 197 µM) | 200 (≈ 394 µM) | 250 (≈ 493 µM) | 250 (≈ 493 µM) | 500 (≈ 985 µM) | 500 (≈ 985 µM) | 125 (≈ 246 µM) | 
